What was measured:
[1] = biological target: Voltage-gated inwardly rectifying potassium channel KCNH2 (Homo sapiens, UniProt Q12809); test: Inhibition of human ERG expressed in CHOK1 cell membranes after 2 hrs by cy3b-dofetilide-based fluorescence polarization assay
[2] = biological target: T1, Tyrosine-protein kinase SYK (Homo sapiens, UniProt P43405); test: Inhibition of N-terminal 6His-tagged full length human recombinant SYK expressed in baculovirus using Biotin-AAAEEIYGEI as substrate after 60 mins by TR-FRET assay
albumin = albumin (Homo sapiens, UniProt P02768); test: Binding affinity to human serum albumin by HPLC analysis; type: ADME; settings: read-out: PB (converted)
albumin, sequence (P02768 whole entry): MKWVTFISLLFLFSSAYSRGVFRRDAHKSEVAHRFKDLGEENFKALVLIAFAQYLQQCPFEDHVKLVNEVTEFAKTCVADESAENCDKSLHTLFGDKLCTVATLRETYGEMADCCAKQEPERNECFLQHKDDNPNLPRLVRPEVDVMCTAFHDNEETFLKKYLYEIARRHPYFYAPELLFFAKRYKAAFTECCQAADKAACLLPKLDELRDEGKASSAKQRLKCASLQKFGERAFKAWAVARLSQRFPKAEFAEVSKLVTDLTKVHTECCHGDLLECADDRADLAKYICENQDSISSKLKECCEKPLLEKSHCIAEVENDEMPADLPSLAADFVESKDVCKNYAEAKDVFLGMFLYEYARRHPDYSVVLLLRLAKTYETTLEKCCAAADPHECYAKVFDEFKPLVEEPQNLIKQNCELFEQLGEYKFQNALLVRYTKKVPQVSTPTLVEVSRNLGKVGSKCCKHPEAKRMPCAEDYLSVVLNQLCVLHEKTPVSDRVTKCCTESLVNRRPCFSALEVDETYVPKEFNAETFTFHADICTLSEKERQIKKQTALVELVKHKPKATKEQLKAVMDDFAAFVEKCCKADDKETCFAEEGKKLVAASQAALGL

[3] = biological target: T1, Tyrosine-protein kinase SYK; test: Inhibition of SYK in human B cells assessed as suppression of anti-IgM-induced CD69 surface expression preincubated for 30 mins followed by anti-IgM addition measured after 3.5 hrs by flow cytometric analysis; type: cell-based
[4] = Lipophilicity, log D of the compound by chromatographic method; type: physicochemical
Aurora kinase B = Aurora kinase B (Homo sapiens, UniProt Q96GD4); test: Inhibition of N-terminal-6His-tagged full length human Aurora B expressed in baculovirus using 5FAM-PKA-tide as substrate after 120 mins by fluorescence polarization assay
Aurora kinase B, sequence (Q96GD4 whole entry): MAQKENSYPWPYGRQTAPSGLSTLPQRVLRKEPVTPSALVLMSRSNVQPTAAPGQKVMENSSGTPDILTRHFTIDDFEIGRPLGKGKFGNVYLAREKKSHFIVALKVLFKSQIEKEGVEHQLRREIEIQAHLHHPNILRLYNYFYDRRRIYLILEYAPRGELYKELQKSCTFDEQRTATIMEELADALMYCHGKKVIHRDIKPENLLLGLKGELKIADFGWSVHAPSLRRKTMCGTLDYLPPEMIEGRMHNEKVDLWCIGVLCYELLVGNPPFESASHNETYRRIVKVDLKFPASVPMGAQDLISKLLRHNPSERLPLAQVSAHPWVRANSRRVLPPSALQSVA

[5] = Cmax in rat at 3 mg/kg, po; type: ADME, organism-based; set-up: dose 3 mg/kg, route oral; settings: in vivo
[6] = AUC in rat at 3 mg/kg, po; type: ADME, organism-based; settings: in vivo
[7] = Dissociation constant, pKa of the compound; type: physicochemical
[8] = biological target: Tyrosine-protein kinase JAK1 (Homo sapiens, UniProt P23458); test: Inhibition of JAK1 (unknown origin)
Tyrosine-protein kinase JAK1, sequence (P23458 whole entry): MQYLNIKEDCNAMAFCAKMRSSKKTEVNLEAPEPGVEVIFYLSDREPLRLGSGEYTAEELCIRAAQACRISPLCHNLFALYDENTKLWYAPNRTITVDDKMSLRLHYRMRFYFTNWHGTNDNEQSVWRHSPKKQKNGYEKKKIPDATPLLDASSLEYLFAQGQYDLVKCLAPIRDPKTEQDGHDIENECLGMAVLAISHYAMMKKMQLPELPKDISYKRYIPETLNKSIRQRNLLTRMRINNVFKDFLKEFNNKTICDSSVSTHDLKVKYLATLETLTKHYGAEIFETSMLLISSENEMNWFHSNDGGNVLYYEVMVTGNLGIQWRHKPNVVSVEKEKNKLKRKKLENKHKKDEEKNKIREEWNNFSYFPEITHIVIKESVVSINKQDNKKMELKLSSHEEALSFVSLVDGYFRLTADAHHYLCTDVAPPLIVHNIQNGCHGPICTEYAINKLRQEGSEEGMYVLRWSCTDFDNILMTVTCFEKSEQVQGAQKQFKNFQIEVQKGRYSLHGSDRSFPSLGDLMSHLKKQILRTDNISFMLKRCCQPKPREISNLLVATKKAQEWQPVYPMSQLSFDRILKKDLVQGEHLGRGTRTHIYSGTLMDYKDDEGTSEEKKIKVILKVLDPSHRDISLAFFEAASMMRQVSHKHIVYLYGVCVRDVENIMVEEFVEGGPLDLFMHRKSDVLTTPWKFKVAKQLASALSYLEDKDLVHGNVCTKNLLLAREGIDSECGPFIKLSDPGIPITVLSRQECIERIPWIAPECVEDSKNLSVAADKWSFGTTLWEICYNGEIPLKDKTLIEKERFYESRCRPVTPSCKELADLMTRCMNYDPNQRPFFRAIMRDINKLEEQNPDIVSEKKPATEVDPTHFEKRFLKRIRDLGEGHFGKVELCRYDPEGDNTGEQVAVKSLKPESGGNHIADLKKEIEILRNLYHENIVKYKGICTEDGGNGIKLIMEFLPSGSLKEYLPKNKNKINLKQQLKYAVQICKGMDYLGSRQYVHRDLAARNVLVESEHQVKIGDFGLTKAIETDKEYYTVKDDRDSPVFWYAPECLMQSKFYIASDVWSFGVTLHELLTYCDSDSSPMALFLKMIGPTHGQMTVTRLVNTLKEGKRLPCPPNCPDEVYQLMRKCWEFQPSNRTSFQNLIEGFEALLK

[9] = biological target: Vascular endothelial growth factor receptor 2 (Homo sapiens, UniProt P35968); test: Inhibition of KDR (unknown origin)
Vascular endothelial growth factor receptor 2, sequence (P35968 whole entry): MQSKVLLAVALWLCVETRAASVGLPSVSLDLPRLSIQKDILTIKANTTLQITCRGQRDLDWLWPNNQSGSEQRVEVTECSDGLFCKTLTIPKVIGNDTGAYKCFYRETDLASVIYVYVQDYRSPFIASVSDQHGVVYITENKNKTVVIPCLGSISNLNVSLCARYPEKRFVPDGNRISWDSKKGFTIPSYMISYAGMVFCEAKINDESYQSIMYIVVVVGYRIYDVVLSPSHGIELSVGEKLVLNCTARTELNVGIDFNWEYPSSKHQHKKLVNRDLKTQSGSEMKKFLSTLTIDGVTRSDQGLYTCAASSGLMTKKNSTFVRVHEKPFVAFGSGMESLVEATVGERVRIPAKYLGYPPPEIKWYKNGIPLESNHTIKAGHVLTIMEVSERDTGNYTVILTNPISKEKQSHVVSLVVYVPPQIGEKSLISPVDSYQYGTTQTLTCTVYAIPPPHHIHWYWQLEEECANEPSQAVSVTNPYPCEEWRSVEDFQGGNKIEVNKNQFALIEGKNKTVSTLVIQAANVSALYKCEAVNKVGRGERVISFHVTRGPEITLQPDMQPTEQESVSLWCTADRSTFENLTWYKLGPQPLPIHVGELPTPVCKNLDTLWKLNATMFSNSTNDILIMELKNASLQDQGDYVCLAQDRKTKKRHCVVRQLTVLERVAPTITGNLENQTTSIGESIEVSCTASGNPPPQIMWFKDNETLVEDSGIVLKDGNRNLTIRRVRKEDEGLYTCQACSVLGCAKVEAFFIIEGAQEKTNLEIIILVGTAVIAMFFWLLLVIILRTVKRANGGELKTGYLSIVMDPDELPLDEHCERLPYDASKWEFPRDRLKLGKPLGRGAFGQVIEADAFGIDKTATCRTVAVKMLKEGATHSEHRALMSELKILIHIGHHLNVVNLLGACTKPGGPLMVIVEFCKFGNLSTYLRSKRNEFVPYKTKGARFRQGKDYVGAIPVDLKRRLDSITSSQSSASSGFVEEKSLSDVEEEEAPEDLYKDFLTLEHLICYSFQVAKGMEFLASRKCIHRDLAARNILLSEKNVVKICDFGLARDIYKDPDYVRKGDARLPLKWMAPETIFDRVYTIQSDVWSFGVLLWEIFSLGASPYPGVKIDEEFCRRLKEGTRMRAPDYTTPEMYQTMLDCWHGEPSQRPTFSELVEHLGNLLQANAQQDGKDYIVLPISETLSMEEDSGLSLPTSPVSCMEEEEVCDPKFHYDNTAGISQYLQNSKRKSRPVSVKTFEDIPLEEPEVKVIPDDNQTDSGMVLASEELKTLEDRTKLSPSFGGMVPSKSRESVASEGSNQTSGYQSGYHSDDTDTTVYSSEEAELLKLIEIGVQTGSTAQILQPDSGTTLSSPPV

[10] = Genotoxicity in Salmonella typhimurium TA1537 at 5000 ug/plate in presence of metabolic activation by Ames test; type: toxicity; settings: salmonella enterica subsp. enterica serovar typhimurium
[11] = Half life in rat at 3 mg/kg, po or 1 mg/kg, iv; type: ADME, organism-based; settings: in vivo
How it was run: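 Screening PK in rats: oral dosing at 3 mg/kg (n = 3) and intravenous dosing at 1 mg/kg (n = 1). Blood clearance, volume of distribution at steady state, half-life and oral bioavailability were derived from these profiles.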

[12] = biological target: Tyrosine-protein kinase BTK (Homo sapiens, UniProt Q06187); test: Inhibition of BTK (unknown origin)
Rattus norvegicus [13] = test: (§1) In vivo inhibition of SYK-stimulated Fc-gamma receptor mediated immune complex activation in po dosed CD rat assessed as reduction in cutaneous reverse passive Arthus reaction preincubated for 1 hr followed by ovalbumin challenge with Evans blue dye measured after 4 hrs by spectrophotometric analysis; type: functional, organism-based
How it was run: (§2)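 Male CD rats (175–200 g, 8 per group, observer blind) got an oral suspension in 1% methylcellulose 1 h before challenge, with blood sampled for exposure. Challenge was iv 1% ovalbumin in saline (10 mg/kg) with 1% Evans blue. Ten min later, under isoflurane, rabbit anti-OVA IgG went intradermally at three left sites, control rabbit IgG on the right. At 4 h, 12 mm skin punches went into formamide, 16 h at 80 °C.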

[14] = Genotoxicity in Salmonella typhimurium TA1537 at 5000 ug/plate in absence of metabolic activation by Ames test; type: toxicity; settings: salmonella enterica subsp. enterica serovar typhimurium
Rattus norvegicus [15] = test: as §1, with “in” for “in po dosed”, “reaction at 30 mg/kg, po” for “reaction”; type: functional; how it was run: as §2
[16] = biological target: Leucine-rich repeat serine/threonine-protein kinase 2 (Homo sapiens, UniProt Q5S007); test: Inhibition of LRRK2 (unknown origin)
Rattus norvegicus [17] = test: as §1, with “in” for “in po dosed”, “reaction at 10 mg/kg, po” for “reaction”; type: functional; how it was run: as §2

Voltage-gated inwardly rectifying potassium channel KCNH2, sequence (Q12809 whole entry): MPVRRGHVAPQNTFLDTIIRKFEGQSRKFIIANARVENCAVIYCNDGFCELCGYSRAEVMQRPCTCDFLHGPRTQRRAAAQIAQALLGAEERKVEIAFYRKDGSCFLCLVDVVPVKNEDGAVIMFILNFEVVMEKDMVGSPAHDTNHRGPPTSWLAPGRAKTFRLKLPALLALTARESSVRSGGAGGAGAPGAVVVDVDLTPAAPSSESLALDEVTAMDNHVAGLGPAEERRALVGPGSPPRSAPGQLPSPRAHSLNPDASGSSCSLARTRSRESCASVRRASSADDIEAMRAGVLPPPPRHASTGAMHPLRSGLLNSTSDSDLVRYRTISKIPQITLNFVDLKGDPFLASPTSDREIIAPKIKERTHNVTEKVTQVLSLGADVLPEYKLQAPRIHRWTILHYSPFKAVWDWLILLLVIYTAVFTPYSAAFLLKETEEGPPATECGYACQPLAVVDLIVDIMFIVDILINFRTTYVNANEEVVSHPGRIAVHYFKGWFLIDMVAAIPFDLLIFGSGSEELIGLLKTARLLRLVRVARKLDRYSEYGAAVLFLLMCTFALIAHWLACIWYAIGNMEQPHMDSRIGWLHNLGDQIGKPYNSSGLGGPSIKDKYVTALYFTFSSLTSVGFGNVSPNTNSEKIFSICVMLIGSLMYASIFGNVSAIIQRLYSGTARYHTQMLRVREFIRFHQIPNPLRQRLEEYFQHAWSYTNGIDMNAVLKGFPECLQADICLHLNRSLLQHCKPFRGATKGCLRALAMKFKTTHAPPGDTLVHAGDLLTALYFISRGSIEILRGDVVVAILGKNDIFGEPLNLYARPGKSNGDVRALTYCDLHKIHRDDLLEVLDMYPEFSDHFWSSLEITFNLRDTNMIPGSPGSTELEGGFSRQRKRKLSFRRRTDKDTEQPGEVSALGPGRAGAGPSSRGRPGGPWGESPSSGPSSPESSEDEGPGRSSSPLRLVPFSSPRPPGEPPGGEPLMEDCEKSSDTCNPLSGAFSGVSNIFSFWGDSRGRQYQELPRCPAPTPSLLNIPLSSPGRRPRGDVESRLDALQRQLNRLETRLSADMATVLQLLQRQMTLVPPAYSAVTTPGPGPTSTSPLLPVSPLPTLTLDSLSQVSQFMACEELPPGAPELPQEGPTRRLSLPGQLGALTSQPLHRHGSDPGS

Compound	IC50 [1]	IC50 [2]	fraction unbound (albumin)	IC50 [3]	further results
CN(C)c1ccc(-c2cc3nccnc3c(NCCC(N)=O)n2)cn1	> 50.1 µM	158 nM	0.04	3980 nM	
Cc1ccc(-c2cc3ncccc3c(NC[C@H]3CCCNC3)n2)cc1		20 nM	0.05	794 nM	
c1cnc2c(NC[C@H]3CCCNC3)nc(-c3cn[nH]c3)cc2n1	> 50.1 µM	50.1 nM	0.24	316 nM	
c1cnc2c(NC[C@H]3CCCNC3)nc(N3CCNCC3)cc2n1	> 50.1 µM	> 25100 nM	0.3		
CN(C)c1ccc(-c2cc3ncccc3c(NC[C@H]3CCCNC3)n2)cn1	> 50.1 µM	7.94 nM	0.06	794 nM	
CN1CCNC[C@H]1COc1nc(-c2cnn(C)c2)cc2nccnc12	> 50.1 µM			100 nM	
O=C1CN(c2cc3nccnc3c(NC[C@H]3CCCNC3)n2)CCN1		6310 nM	0.41		chromatographic logD [4]: 0.6; IC50 (Aurora kinase B): 7940 nM
Cc1ccc(-c2cc3nc[nH]c(=O)c3c(NC[C@H]3CCCNC3)n2)cc1	7.94 µM	158 nM	0.09	3980 nM	
CN1CCNC[C@H]1CNc1nc(-c2cnn(C)c2)cc2nccnc12	> 50.1 µM	100 nM		200 nM	
CN(C)c1ccc(-c2cc3nccnc3c(OC[C@H]3CCCNC3)n2)cn1	10 µM	3.98 nM	0.1	126 nM	
CN(C)c1ccc(-c2cc3nccnc3c(NC[C@H]3CCCNC3)n2)cn1		15.8 nM	0.08	316 nM	
CN(C)c1ccc(-c2cc3nccnc3c(CCC3CCCNC3)n2)cn1 (racemic)		251 nM	0.09	1000 nM	chromatographic logD [4]: 2.4
CN(C)c1ccc(-c2cc3nccnc3c(NC[C@@H]3CNCCN3C)n2)cn1	> 50.1 µM	50.1 nM	0.09		
Cc1ccc(-c2cc3ncncc3c(NC[C@H]3CCCNC3)n2)cc1	10 µM	200 nM	0.09	3980 nM	
CN(C)c1ccc(-c2cc(NC[C@H]3CCCNC3)c3cccnc3c2)cn1		6.31 nM	0.05	501 nM	
CN(C)c1ccc(-c2cc3nccnc3c(NCCCCO)n2)cn1	31.6 µM	200 nM	0.08	> 10000 nM	
Cn1cc(-c2cc3nccnc3c(NCC3CNCC(F)(F)C3)n2)cn1 (racemic)	> 50.1 µM	316 nM		2000 nM	Cmax [5]: 96 ng/mL; AUC [6]: 216 ng·h/mL; IC50 (Aurora kinase B): 501 nM; pKa [7]: 6.9
c1cnc2c(NC[C@H]3CCCNC3)nc(-c3cc[nH]n3)cc2n1	> 50.1 µM		0.21		
Cc1ccc(-c2cc3nccnc3c(NCCCCN)n2)cc1	15.8 µM				IC50 [8]: 2000 nM; IC50 [9]: 1580 nM

Compound	IC50 [1]	IC50 [2]	fraction unbound (albumin)	IC50 [3]	further results
Cc1ccc(-c2cc3nccnc3c(NC[C@H]3CCCNC3)n2)cc1		25.1 nM	0.09	794 nM	
CN(C)c1ccc(-c2cc3nccnc3c(NC[C@H]3CNCCN3C)n2)cn1	15.8 µM	79.4 nM	0.07	251 nM	
Cc1ccc(-c2cc3ncn(C)c(=O)c3c(NC[C@H]3CCCNC3)n2)cc1	25.1 µM	79.4 nM	0.1	1260 nM	
CN(C)c1ccc(-c2cc3nccnc3c(NC[C@H]3CNCCO3)n2)cn1	> 50.1 µM	200 nM	0.11	1580 nM	
CN(C)c1ccc(-c2cc3nccnc3c(NCC(F)(F)F)n2)cn1	> 50.1 µM	126 nM	0.04	> 10000 nM	chromatographic logD [4]: 5.7; IC50 (Aurora kinase B): 50.1 nM
Cc1ccc(-c2cc3nccnc3c(NC[C@H]3CCCNC3)n2)o1	20 µM			794 nM	
Cn1cc(-c2cc3nccnc3c(NC[C@@H]3CNCCO3)n2)cn1	> 50.1 µM	63.1 nM		158 nM	Activity [10]: Non-Toxic; IC50 [8]: 501 nM; half-life [11]: 102 min; IC50 [12]: 251 nM; inhibition (Rattus norvegicus [13]): Dose-dependent effect; Activity [14]: Non-Toxic; inhibition in vivo at 30 mg/kg (Rattus norvegicus [15]): 85%; IC50 [16]: 251 nM; inhibition in vivo at 10 mg/kg (Rattus norvegicus [17]): 45%
Cc1ccc(-c2cc3nccnc3c(NC[C@H]3CCCNC3)n2)s1	5.01 µM	20 nM	0.08	1000 nM	
CN(C)c1ccc(-c2cc3nccnc3c(NCC3CNCC(F)(F)C3)n2)cn1 (racemic)	> 50.1 µM	100 nM	0.07	1580 nM	chromatographic logD [4]: 4.2; IC50 (Aurora kinase B): 501 nM
Cn1cc(-c2cc3nccnc3c(OCC3CNCC(F)(F)C3)n2)cn1 (racemic)	> 50.1 µM	158 nM		631 nM	Cmax [5]: 148 ng/mL; AUC [6]: 296 ng·h/mL; IC50 (Aurora kinase B): 63.1 nM; pKa [7]: 7
CN(C)c1ccc(-c2cc3nccnc3c(NC[C@H]3CNCCC3(F)F)n2)cn1	20 µM	31.6 nM	0.05	1580 nM	
CN(C)c1ccc(-c2cc3nccnc3c(OC[C@@H]3CCCNC3)n2)cn1	12.6 µM	25.1 nM	0.09	501 nM	
Cn1cc(-c2cc3nccnc3c(NC[C@H]3CCCNC3)n2)cn1	> 50.1 µM	31.6 nM	0.25	126 nM	
Cn1cc(-c2cc3nccnc3c(OC[C@H]3CCCNC3)n2)cn1	> 50.1 µM	39.8 nM	0.22	200 nM	
CN(C)c1ccc(-c2cc3nccnc3c(NC[C@@H]3CNCCO3)n2)cn1	> 50.1 µM	25.1 nM	0.12	316 nM	
CN(C)c1ccc(-c2cc3nccnc3c(NCCCCN)n2)cn1	39.8 µM		0.11		
Cn1cc(-c2cc3nccnc3c(NC[C@@H]3CNCCC3(F)F)n2)cn1	25.1 µM	3.98 nM		79.4 nM	
CN(C)c1ccc(-c2cc3nccnc3c(NC[C@@H]3CNCCC3(F)F)n2)cn1		2.51 nM	0.05	158 nM	
Cn1cc(-c2cc3nccnc3c(OCC3CNCCC3(F)F)n2)cn1 (racemic)					Cmax [5]: 28 ng/mL; AUC [6]: 99 ng·h/mL; pKa [7]: 7.7

— ChEMBL document CHEMBL4431389, “Optimisation of a novel series of potent and orally bioavailable azanaphthyridine SYK inhibitors” (Bioorg Med Chem Lett, 2016)
